Measured values as given in ChEMBL document CHEMBL1126078, “Benzodiazepine receptor affinity and interaction of some N-(indol-3-ylglyoxylyl)amine derivatives” (J Med Chem, 1992).
Activity calls are given as the source filed them. The rule behind the calls is not given here.

Assays:
[1] = target: T1, GABA-A receptor; anion channel (Bos taurus) (UniProt P10063+P08220+P20237+P08219+P10064+P22300); test: In vitro inhibition of specific binding of [3H]flunitrazepam to benzodiazepine receptor in bovine cerebral cortex membrane at a concentration of 10 uM.; type: cell membranes
In short: (§1)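 Bovine cortex membranes (sucrose homogenate, 50 000g pellet, frozen and washed to remove endogenous GABA) in 50 mM Tris-HCl pH 7.4; 0.4 mg protein incubated 90 min at 0 °C with 0.2 nM [3H]flunitrazepam, filtered, counted. Nonspecific binding with 10 μM diazepam. Single test concentration 10 μM, or 1 μM where insoluble; mean ± SEM of five determinations.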

[2] = target: GABA-A receptor; anion channel; test: (§2) In vitro inhibition of [3H]flunitrazepam binding to GABA-A benzodiazepine receptor of bovine cerebral cortical membranes at 10 uM; set-up: species or system Bos taurus; in short: as §1
[3] = target: T1, GABA-A receptor; anion channel (Bos taurus); test: Relative binding to GABA-A receptor in the presence and absence of GABA (GABA shift), Ki(-GABA)/Ki(+GABA); type: protein-complex assay
In short: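 Same [3H]flunitrazepam (0.2 nM, 0 °C, 90 min) binding with GABA-depleted washed bovine cortical membranes. IC50 from log-probit analysis of 6–8 concentrations in triplicate, measured with and without 10 μM GABA; Ki by Cheng–Prusoff (Kd 1.8 nM). Ratio = Ki without GABA / Ki with GABA; Ki means ± SEM of three determinations.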

[4] = target: T1, GABA-A receptor; anion channel (Bos taurus); test: as §2; in short: as §1
Mus musculus [5] = test: In vivo ip dose to induce convulsions in mice treated with subconvulsant PTZ (40 mg/kg); type: functional
In short: (§3)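 Groups of 10 mice given graded doses ip (0.1 mL) suspended in 1% carboxymethylcellulose vehicle, or vehicle alone; PTZ given 30 min later at 80 mg/kg (anticonvulsant test) or 40 mg/kg subconvulsant (proconvulsant test). Proconvulsant value: dose inducing convulsions in 50% of mice. Highest dose tested 250 mg/kg.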

Mus musculus [6] = test: Anticonvulsant activity in mice on ip dose before 80 mg/kg of PTZ (NE=no effect); type: functional, organism-based; set-up: dose 80 mg/kg; in short: as §3
Mus musculus [7] = test: In vivo ip dose to antagonize Diazepam (2.5 mg/kg) anticonvulsant effect in mice treated with 80 mg/kg PTZ; type: functional; conditions: route intraperitoneal
In short: (§4)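 Groups of 10 mice received diazepam 2.5 mg/kg ip, then 10 min later graded ip doses of compound or vehicle; PTZ 80 mg/kg given 15 min after compound. Value: dose antagonizing diazepam's anticonvulsant effect in 50% of mice. Highest dose tested 250 mg/kg.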

[8] = target: T1, GABA-A receptor; anion channel (Bos taurus); test: In vitro inhibition of [3H]flunitrazepam binding to GABA-A benzodiazepine receptor of bovine cerebral cortical membranes at 1 uM; in short: as §1
Mus musculus [9] = test: In vivo ip dose to antagonize Diazepam (2.5 mg/kg) anticonvulsant effect in mice treated with 80 mg/kg PTZ (NE=no effect); type: functional, organism-based; set-up: dose 80 mg/kg; in short: as §4
Mus musculus [10] = test: In vivo ip dose to induce convulsions in mice treated with subconvulsant PTZ (40 mg/kg) (NE=no effect); type: functional, organism-based; in short: as §3

SMILES | inhibition [1] [%] | Ki [2] [nM] | Ratio [3] | further results
COc1ccc(CCNC(=O)C(=O)c2c[nH]c3ccccc23)cc1OC | 96 | 510 | 1.3 | 
CCOC(=O)c1ncn2c1CN(C)C(=O)c1cc(F)ccc1-2 [FLUMAZENIL] |  | 0.38 | 1 | 
CN1C(=O)CN=C(c2ccccc2)c2cc(Cl)ccc21 [DIAZEPAM] |  | 10 | 1.7 | 
COc1ccc(CCNC(=O)C(=O)c2c[nH]c3ccc([N+](=O)[O-])cc23)cc1 | 32 |  |  | 
O=C(NCCc1c[nH]c2ccccc12)C(=O)c1c[nH]c2ccccc12 | 83 | 1500 | 1 | 
O=C(NCCc1ccc(O)cc1)C(=O)c1c[nH]c2ccc(Cl)cc12 | 83 | 2200 | 0.8 | 
O=C(NCCc1ccc(O)c(O)c1)C(=O)c1c[nH]c2ccccc12 |  | 4200 | 0.92 | inhibition [4]: 68%
COc1ccc(CCNC(=O)C(=O)c2cn(C)c3ccccc23)cc1 | 67 |  |  | 
COc1ccc(CCNC(=O)C(=O)c2c[nH]c3ccc(Cl)cc23)cc1OC | 94 | 700 | 1.3 | 
O=C(NCCc1ccc(O)cc1)C(=O)c1c[nH]c2ccc([N+](=O)[O-])cc12 | 100 | 350 | 0.7 | ED50 (Mus musculus [5]): 75 mg/kg; Activity (Mus musculus [6]): inactive; ED50 (Mus musculus [7]): 50 mg/kg
Cn1cc(C(=O)C(=O)NCCc2ccccc2)c2ccccc21 | 42 |  |  | 
Cn1cc(C(=O)C(=O)NCCc2ccc(Cl)cc2)c2ccccc21 |  |  |  | inhibition [4]: 25%
Cn1cc(C(=O)C(=O)NCCc2ccc(O)c(O)c2)c2ccccc21 |  |  |  | inhibition [4]: 17%
O=C(NCCc1ccccc1)C(=O)c1c[nH]c2ccc([N+](=O)[O-])cc12 |  |  |  | inhibition [8]: 39%
O=C(NCCc1c[nH]c2ccccc12)C(=O)c1c[nH]c2ccc([N+](=O)[O-])cc12 | 90 | 350 | 0.65 | 
O=C(NCCc1ccc(Cl)cc1)C(=O)c1c[nH]c2ccc([N+](=O)[O-])cc12 | 0 |  |  | 
COc1cccc(CCNC(=O)C(=O)c2c[nH]c3ccccc23)c1 | 97 | 85 | 1.2 | 

SMILES | inhibition [1] [%] | Ki [2] [nM] | Ratio [3] | further results
O=C(NCCc1ccccc1)C(=O)c1c[nH]c2ccccc12 | 94 | 380 | 1.3 | ED50 (Mus musculus [9]): inactive; Activity (Mus musculus [6]): inactive; ED50 (Mus musculus [10]): inactive
O=C(NCCc1ccccc1)C(=O)c1c[nH]c2ccc(Cl)cc12 | 25 |  |  | 
Cn1cc(C(=O)C(=O)NCCc2c[nH]c3ccccc23)c2ccccc21 | 39 |  |  | 
O=C(NCCc1ccc(O)cc1)C(=O)c1c[nH]c2ccccc12 | 82 | 2400 | 0.7 | 
Cn1cc(C(=O)C(=O)NCCc2ccc(O)cc2)c2ccccc21 | 58 |  |  | 
O=C(NCCc1ccc(O)c(O)c1)C(=O)c1c[nH]c2ccc(Cl)cc12 |  | 1000 | 0.52 | inhibition [4]: 90%
COc1ccc(CCNC(=O)C(=O)c2c[nH]c3ccc([N+](=O)[O-])cc23)cc1OC |  |  | 1 | 
O=C(NCCc1ccc(O)c(O)c1)C(=O)c1c[nH]c2ccc([N+](=O)[O-])cc12 |  | 280 | 0.64 | ED50 (Mus musculus [5]): 100 mg/kg; Activity (Mus musculus [6]): inactive; ED50 (Mus musculus [7]): 75 mg/kg; inhibition [4]: 100%
O=C(NCCc1ccc(O)cc1)C(=O)c1c[nH]c2ccc(Br)cc12 | 75 | 2300 | 0.8 | 
COc1ccc(CCNC(=O)C(=O)c2c[nH]c3ccccc23)cc1 | 97 | 90 | 1.3 | ED50 (Mus musculus [9]): inactive; Activity (Mus musculus [6]): inactive; ED50 (Mus musculus [10]): inactive
O=C(NCCc1ccc(O)c(O)c1)C(=O)c1c[nH]c2ccc(Br)cc12 |  | 1200 | 0.7 | inhibition [4]: 85%
O=C(NCCc1ccc(Cl)cc1)C(=O)c1c[nH]c2ccc(Cl)cc12 | 4 |  |  | 
O=C(NCCc1c[nH]c2ccccc12)C(=O)c1c[nH]c2ccc(Cl)cc12 | 70 |  |  | 
O=C(NCCc1c[nH]c2ccccc12)C(=O)c1c[nH]c2ccc(Br)cc12 | 62 |  |  | 
COc1ccc(CCNC(=O)C(=O)c2cn(C)c3ccccc23)cc1OC | 51 |  |  | 
O=C(NCCc1ccc(Cl)cc1)C(=O)c1c[nH]c2ccccc12 |  | 340 | 1.2 | 
COc1cccc(CCNC(=O)C(=O)c2c[nH]c3ccc([N+](=O)[O-])cc23)c1 | 25 |  |  | 
